Assay results: ChEMBL document CHEMBL1681705, “Optimisation of ITK inhibitors through successive iterative design cycles” (Bioorg Med Chem Lett, 2011)

Experiments:
[1] = Solubility of the compound; assay type: physicochemical
[2] = molecular target: Hepatocyte growth factor receptor (Homo sapiens) (UniProt P08581); experiment: Inhibition of Met at 1 uM
Procedure, shortened: (§1)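 Single-point screen within a 108-kinase selectivity panel. Each kinase was tested with inhibitor at 0.1 and 1.0 micromolar, and activity was recorded as percent inhibition.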

[3] = molecular target: RAF proto-oncogene serine/threonine-protein kinase (Homo sapiens) (UniProt P04049); experiment: Inhibition of c-RAF at 0.1 uM; values are per cent of control
[4] = molecular target: Tyrosine-protein kinase SYK (Homo sapiens) (UniProt P43405); experiment: Inhibition of Syk at 0.1 uM; values are per cent of control
[5] = molecular target: Vascular endothelial growth factor receptor 2 (Homo sapiens) (UniProt P35968); experiment: Inhibition of KDR at 1 uM; values are per cent of control
Chain of Vascular endothelial growth factor receptor 2 (Homo sapiens) (P35968 whole entry): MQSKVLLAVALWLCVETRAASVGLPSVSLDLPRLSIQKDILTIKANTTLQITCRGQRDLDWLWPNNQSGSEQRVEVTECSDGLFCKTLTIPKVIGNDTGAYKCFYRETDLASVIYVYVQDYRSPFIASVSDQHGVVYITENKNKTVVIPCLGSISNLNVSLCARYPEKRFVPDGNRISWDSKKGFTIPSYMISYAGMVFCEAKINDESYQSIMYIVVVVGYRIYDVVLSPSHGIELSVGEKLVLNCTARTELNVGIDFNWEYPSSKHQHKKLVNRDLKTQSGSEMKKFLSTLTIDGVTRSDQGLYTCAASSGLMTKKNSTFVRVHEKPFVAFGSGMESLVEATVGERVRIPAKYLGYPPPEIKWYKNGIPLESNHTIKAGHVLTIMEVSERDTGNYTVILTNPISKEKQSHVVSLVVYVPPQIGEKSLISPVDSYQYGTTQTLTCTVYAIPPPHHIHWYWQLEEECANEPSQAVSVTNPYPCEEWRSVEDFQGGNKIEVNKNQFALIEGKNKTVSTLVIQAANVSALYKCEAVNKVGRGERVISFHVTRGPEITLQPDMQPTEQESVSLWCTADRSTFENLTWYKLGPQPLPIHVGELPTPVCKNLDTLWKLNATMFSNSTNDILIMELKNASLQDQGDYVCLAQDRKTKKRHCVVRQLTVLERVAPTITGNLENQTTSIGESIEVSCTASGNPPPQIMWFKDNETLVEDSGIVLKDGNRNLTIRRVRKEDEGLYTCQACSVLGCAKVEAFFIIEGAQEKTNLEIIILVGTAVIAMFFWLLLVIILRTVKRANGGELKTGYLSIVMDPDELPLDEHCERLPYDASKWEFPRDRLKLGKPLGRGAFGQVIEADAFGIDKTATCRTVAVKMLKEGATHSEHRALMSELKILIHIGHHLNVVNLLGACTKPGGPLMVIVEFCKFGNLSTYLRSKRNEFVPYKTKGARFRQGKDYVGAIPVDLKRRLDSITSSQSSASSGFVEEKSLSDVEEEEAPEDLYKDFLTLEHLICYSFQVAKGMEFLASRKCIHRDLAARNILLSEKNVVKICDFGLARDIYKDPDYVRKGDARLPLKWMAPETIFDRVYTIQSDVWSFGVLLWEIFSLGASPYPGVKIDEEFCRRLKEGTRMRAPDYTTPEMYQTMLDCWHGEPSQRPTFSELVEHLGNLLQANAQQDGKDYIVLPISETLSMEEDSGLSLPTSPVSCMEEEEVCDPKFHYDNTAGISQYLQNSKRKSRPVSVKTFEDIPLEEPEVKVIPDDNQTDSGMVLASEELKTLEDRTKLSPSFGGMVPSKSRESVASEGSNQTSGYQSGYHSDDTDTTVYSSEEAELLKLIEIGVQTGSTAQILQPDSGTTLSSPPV

[6] = molecular target: Calcium/calmodulin-dependent protein kinase type 1 (Homo sapiens) (UniProt Q14012); experiment: Inhibition of CaMK1 at 1 uM; values are per cent of control
[7] = molecular target: T1, Activin receptor type-1B (Homo sapiens) (UniProt P36896); experiment: Inhibition of ALK4 at 1 uM; values are per cent of control
T1 sequence (whole entry): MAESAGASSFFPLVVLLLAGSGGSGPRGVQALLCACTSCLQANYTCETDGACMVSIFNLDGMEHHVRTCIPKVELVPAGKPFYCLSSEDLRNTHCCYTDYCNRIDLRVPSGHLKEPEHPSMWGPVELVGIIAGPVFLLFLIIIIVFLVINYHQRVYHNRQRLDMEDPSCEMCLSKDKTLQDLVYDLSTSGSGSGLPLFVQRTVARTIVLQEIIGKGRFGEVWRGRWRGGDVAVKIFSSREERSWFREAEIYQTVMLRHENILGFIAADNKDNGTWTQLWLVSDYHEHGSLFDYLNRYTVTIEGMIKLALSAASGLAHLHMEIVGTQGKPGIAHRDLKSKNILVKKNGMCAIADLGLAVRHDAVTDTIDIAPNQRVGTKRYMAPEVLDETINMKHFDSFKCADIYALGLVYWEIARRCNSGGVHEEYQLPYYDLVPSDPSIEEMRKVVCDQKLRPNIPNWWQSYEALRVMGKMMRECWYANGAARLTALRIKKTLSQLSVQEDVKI

[8] = molecular target: Tyrosine-protein kinase Fes/Fps (Homo sapiens) (UniProt P07332); experiment: Inhibition of Fes at 1 uM; values are per cent of control
[9] = molecular target: Serine/threonine-protein kinase N2 (Homo sapiens) (UniProt Q16513); experiment: Inhibition of PRK2 at 1 uM; values are per cent of control
[10] = molecular target: Tyrosine-protein kinase Lyn (Homo sapiens) (UniProt P07948); experiment: Inhibition of Lyn at 0.1 uM; values are per cent of control
Chain of Tyrosine-protein kinase Lyn (Homo sapiens) (P07948 2-512 limits assumed): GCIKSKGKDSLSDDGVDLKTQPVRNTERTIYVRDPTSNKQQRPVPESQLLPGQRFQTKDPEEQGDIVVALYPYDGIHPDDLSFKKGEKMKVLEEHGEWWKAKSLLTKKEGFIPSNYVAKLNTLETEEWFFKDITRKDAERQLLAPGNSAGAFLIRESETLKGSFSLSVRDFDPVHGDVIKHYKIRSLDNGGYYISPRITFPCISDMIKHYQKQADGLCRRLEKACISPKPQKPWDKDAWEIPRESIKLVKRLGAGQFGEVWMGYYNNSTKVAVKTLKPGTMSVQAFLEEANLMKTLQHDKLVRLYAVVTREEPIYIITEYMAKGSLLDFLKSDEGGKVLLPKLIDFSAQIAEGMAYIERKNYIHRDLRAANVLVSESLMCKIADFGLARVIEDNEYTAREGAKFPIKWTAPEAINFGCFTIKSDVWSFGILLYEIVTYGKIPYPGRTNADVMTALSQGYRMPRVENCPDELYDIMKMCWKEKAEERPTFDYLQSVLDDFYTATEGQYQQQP

Mus musculus [11] = experiment: Antiinflammatory activity in iv dosed BALB/c mouse assessed as inhibition of monoclonal anti-CD3-induced IL-2 production administered 10 min before monoclonal anti-CD3 challenge measured after 2 hrs by ELISA
[12] = molecular target: Mast/stem cell growth factor receptor Kit (Homo sapiens) (UniProt P10721); experiment: Inhibition of c-Kit at 1 uM; values are per cent of control
Chain of Mast/stem cell growth factor receptor Kit (Homo sapiens) (P10721 whole entry): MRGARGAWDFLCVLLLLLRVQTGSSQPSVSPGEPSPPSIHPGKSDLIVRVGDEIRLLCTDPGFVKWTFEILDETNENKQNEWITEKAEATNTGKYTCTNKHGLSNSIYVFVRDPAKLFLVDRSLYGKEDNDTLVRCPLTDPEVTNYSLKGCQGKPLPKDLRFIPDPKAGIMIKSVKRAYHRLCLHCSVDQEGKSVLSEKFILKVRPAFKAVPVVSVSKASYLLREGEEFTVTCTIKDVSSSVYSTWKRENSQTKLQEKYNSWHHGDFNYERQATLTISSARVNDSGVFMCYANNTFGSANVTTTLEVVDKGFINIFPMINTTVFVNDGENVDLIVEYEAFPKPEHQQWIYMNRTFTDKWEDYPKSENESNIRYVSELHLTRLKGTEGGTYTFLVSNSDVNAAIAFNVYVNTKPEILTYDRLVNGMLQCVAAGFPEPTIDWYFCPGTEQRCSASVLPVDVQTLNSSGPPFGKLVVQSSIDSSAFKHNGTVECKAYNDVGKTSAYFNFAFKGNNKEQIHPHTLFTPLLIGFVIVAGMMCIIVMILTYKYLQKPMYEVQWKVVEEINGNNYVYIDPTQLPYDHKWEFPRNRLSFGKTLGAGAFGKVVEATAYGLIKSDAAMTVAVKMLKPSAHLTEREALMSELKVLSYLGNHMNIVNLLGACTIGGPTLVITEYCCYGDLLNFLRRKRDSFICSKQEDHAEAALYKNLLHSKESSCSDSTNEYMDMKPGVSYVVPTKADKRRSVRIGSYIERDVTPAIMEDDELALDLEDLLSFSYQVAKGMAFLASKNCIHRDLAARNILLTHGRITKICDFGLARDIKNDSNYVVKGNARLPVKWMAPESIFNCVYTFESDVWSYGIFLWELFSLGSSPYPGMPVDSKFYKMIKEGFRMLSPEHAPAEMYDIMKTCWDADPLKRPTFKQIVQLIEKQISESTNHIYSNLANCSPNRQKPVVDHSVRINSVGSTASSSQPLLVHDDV

[13] = Inhibition of JNK2a2 at 0.1 uM; details: values are per cent of control
[14] = molecular target: Protein kinase C alpha type (Homo sapiens) (UniProt P17252); experiment: Inhibition of PKCalpha at 1 uM; values are per cent of control
[15] = molecular target: Insulin-like growth factor 1 receptor (Homo sapiens) (UniProt P08069); experiment: Inhibition of IGF1R at 0.1 uM; values are per cent of control
Chain of Insulin-like growth factor 1 receptor (Homo sapiens) (P08069 31-736 limits assumed): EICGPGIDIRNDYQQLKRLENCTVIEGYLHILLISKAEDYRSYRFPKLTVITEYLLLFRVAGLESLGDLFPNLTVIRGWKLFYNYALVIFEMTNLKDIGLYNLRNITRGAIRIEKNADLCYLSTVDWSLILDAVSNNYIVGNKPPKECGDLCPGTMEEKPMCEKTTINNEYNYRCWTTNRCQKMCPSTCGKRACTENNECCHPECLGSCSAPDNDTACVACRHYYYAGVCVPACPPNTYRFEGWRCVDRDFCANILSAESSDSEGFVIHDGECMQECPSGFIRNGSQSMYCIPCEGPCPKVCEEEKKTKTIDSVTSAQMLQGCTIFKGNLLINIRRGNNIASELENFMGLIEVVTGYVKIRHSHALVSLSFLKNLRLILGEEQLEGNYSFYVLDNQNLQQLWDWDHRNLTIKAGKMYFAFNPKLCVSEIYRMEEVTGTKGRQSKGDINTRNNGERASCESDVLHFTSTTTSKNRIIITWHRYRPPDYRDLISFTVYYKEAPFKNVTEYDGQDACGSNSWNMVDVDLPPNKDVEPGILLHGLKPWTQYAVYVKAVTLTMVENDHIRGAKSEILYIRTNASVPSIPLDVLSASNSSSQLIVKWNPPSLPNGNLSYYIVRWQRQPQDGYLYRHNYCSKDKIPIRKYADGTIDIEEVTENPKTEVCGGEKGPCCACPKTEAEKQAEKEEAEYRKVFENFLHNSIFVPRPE
Chain of Insulin-like growth factor 1 receptor (Homo sapiens) (P08069 741-1367 limits assumed): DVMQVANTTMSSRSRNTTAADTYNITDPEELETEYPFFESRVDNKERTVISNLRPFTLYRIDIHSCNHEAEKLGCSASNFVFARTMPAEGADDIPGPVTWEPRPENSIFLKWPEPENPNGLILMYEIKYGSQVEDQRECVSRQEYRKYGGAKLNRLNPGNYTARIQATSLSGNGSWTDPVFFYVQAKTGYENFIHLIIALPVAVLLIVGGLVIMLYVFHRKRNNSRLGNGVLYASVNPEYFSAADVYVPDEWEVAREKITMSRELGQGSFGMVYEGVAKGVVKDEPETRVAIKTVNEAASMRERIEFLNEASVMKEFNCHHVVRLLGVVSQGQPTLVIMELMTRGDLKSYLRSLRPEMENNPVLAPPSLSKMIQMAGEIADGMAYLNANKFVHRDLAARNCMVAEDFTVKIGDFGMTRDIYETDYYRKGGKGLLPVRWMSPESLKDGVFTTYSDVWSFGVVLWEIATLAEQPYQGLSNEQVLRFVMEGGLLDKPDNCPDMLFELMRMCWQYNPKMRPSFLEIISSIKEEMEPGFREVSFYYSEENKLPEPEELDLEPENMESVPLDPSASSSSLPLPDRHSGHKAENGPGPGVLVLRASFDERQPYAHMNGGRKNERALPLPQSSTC

[16] = molecular target: Death-associated protein kinase 2 (Homo sapiens) (UniProt Q9UIK4); experiment: Inhibition of DAPK2 at 0.1 uM; values are per cent of control
[17] = molecular target: T2, Dual specificity mitogen-activated protein kinase kinase 7 (Homo sapiens) (UniProt O14733); experiment: Inhibition of MKK7beta at 1 uM; procedure, shortened: as §1
T2 sequence (whole entry): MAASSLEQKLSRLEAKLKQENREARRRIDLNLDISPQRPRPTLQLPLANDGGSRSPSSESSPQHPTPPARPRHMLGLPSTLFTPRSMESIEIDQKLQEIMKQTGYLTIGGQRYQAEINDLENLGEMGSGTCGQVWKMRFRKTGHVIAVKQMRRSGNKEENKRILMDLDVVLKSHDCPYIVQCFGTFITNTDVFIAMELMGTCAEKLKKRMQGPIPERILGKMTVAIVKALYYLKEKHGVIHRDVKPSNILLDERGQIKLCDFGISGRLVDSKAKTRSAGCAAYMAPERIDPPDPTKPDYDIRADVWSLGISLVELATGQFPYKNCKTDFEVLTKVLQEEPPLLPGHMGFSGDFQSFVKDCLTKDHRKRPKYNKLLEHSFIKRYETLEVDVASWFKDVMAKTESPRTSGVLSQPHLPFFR

Mus musculus [18] = experiment: Antiinflammatory activity in BALB/c mouse assessed as inhibition of monoclonal anti-CD3-induced IL-2 production at 10 mg/kg, iv administered 10 min before monoclonal anti-CD3 challenge measured after 2 hrs by ELISA; details: BLD = below limit of detection
[19] = Inhibition of ROCK1 at 1 uM

SMILES	solubility [1]	inhibition [2] [%]	residual activity [3] [%]	residual activity [4] [%]	residual activity [5] [%]	residual activity [6] [%]	residual activity [7] [%]	residual activity [8] [%]	residual activity [9] [%]	residual activity [10] [%]	ED50 (Mus musculus [11]) [mg/kg]	inhibition (Mus musculus [11])	residual activity [12] [%]	residual activity [13] [%]	residual activity [14] [%]	residual activity [15] [%]	residual activity [16] [%]	inhibition [17] [%]	inhibition (Mus musculus [18])	inhibition [19] [%]
Cc1ccc2cc(-c3n[nH]c4ccc(NC5CCNC5)cc34)[nH]c2c1 (stereo not given)	soluble	6	92	2	5	24	114	0	49	1	2.1	Dose-dependent effect	69	103	27	98	91	52	BLD	
Cc1ccc2cc(-c3n[nH]c4ccc(NC5CCN(Cc6ccccc6)CC5)cc34)[nH]c2c1		28	101	0	21	78	103	1	3	15			122	93	36	52	106	95		45
